NS3 helicase inh: HCV NS3 helicase inhibition. NS3 helicase DNA unwinding, Cy5 molecular beacon fluorescence. 290,000 compounds, 0.56% hits. inhibition, % at 10.9 µM. AID 1800;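 active = inhibition above the mean of all tested compounds plus 3 SD, set per campaign, cut at about 35% in these data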
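assay system = NS3 helicase fragment of HCV | buffer or medium = MOPS pH 6.5, MgCl2, DTT, Tween20, BSA | timing = 60 min unwinding reaction at 25 °C after ATP addition | signal = Cy5 beacon fluorescence read at start and 1 h | read-out basis = % inhibition of unwinding | control set = low DMSO, high thioflavine S at 110 µM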
PP1 inh: blocks human PP1-alpha phosphatase, a PP5 counter-screen; P62136; purified PP1alpha, OMFP fluorescence; inhibition, % at 6.7 µM; 320,000 compounds, 0.9% hits; AID 2235;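 active = inhibition above the mean inhibition of all tested compounds plus 3 SD, computed separately for each screening campaign, cut at about 15% in these data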
HIF activator: HIF pathway transcriptional activation. U2OS HRE-luciferase reporter, luminescence; normalized: DMSO 0%, desferrioxamine 100%. activation, % at 7.5 µM (by protocol). 300,000 compounds, 0.32% hits;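 active = mean activation of at least 10% of the iron chelator positive control signal, with at least half of replicates also reaching 10%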
DNA FID counter-1: counter-screen for HCV NS3 helicase inhibitors: DNA intercalator displacement | DNA fluorescent intercalator displacement, fluorescence | inhibition, % at 7.9 µM | 290,000 compounds, 0.17% hits;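 also: higher means more ethidium bromide displaced from hairpin DNA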
PP5 primary: inhibitors of human protein phosphatase 5 (PP5). inhibition, % at 6.7 µM. AID 1987. 320,000 compounds, 0.18% hits. purified PP5c, OMFP substrate fluorescence;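 active = inhibition above the campaign's mean inhibition across all tested compounds plus 3 SD, cut at about 9.5% in these data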
Target sequence (P53041 whole entry, looked up): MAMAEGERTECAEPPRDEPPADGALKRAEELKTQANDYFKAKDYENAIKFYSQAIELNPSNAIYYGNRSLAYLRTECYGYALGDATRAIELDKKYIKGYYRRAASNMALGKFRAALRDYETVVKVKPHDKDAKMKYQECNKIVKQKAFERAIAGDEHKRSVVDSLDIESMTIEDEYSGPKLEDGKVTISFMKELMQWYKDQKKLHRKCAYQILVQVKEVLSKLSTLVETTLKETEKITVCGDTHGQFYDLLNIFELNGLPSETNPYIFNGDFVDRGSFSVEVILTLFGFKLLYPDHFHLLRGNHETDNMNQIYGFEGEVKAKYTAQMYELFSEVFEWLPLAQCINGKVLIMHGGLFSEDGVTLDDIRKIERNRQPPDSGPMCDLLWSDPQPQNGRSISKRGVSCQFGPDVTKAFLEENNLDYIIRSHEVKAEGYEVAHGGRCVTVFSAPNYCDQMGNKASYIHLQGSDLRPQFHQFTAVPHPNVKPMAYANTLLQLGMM
NS3 helicase cf: confirmation of Hepatitis C virus NS3 helicase inhibitors; shares compounds with NS3 helicase inh; NS3 helicase DNA unwinding, Cy5 molecular beacon fluorescence; inhibition, % at 10.9 µM; 1,600 compounds, 31% hits;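 active = inhibition above the mean of all tested compounds plus 3 SD, cutoff set per campaign, cut at about 36% in these data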
DNA FID counter-2: counter-screen for HCV NS3 helicase inhibitors: DNA intercalator displacement; shares compounds with NS3 helicase inh; DNA fluorescent intercalator displacement, fluorescence; inhibition, % at 7.9 µM; 1,600 compounds, 4% hits; AID 1945;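 also: higher means more displacement of ethidium bromide from the DNA hairpin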
Numbers stand for hits; . = inactive; / = no result given. Most compounds without a hit are left out; they make up all but 1.9% or so of the library. Rule as the data show it, unless noted: active = inhibition above about 37%; inactive = the rest.

SMILES	NS3 helicase inh	PP1 inh	HIF activator	DNA FID counter-1	PP5 primary	NS3 helicase cf	DNA FID counter-2
CC1CN(C(=O)c2c(Br)cnn2C)CC(C)O1 (stereo not given)	.	.	.	.	.	/	/
CCCC(=O)Nc1ccc(-c2csc(N/N=C\c3ccncc3)n2)cc1	38	.	.	.	.	.	.
Cn1c(=O)[nH]c2c(Cl)nccc21	.	.	.	.	.	/	/
O=C(O)CN1C(=O)/C(=C\c2ccccc2OCc2ccc(Cl)cc2)SC1=S	42.6	.	.	.	.	69.9	.
COC(=O)CSc1nc2ccc(NC(=O)CSc3nnnn3Cc3ccccc3)cc2s1	.	.	.	.	.	/	/
CCOC(=O)COc1ccc(C(=O)NC2CCCCC2)cc1	.	.	.	.	.	/	/
O=C(NC1CCCC1)C(=O)N(c1ccccc1F)C(C(=O)NCC1CCCO1)c1cccs1 (stereo not given)	36	.	.	.	.	.	.
O=C(NC(=S)NNC(=O)c1ccccc1O)c1ccc([N+](=O)[O-])cc1	36	.	.	.	.	.	.
COc1ccc(-c2cc(C(=O)N(C)Cc3ccc(F)cc3)c3ccccc3n2)cc1OC	.	.	.	.	.	/	/
CN(C)c1ccc(NC(=O)Oc2ccccc2)cc1	44	.	.	.	.	.	.
CC(C)c1ccc(/C=C/c2[nH]c(=O)[nH]c(=O)c2[N+](=O)[O-])cc1	56.2	.	.	.	.	52.7	.
Cn1c(CCN2CCN(c3ccccn3)CC2)nc2cc(NC(=O)COc3ccc([N+](=O)[O-])cc3)ccc21	37.8	.	.	.	.	.	.
CCc1cccc(CC)c1NC(=O)COC(=O)C1(C)CC1(Cl)Cl (stereo not given)	.	.	.	.	.	/	/
Cc1cccc(NC(=O)c2nc[nH]c2C(=O)NCC(=O)OC(C)(C)C)c1	/	.	.	/	.	/	/
CCOC(=O)C1(Cc2ccc(Cl)cc2)CCN(C(=O)c2ccoc2)CC1	.	.	.	.	.	/	/
S=c1[nH]nc(COc2ccc(Cl)cc2)n1Cc1ccco1	36	.	.	.	.	.	.
CC1(C)Oc2ccc3ccc(=O)oc3c2/C(=C/NNC(N)=S)C1=O	50.6	.	.	.	.	.	.
CCN(C(=O)COC(=O)c1ccc(S(=O)(=O)N2CCCc3ccccc32)cc1)C1CCS(=O)(=O)C1 (stereo not given)	.	.	.	.	.	/	/
NS(=O)(=O)c1ccc(CCNC(=O)CSc2nc3ccccc3c(=O)n2CCC(=O)N2CCCCC2)cc1	.	.	.	.	.	/	/
O=C1c2cccnc2C(=O)N1Cc1ccc(F)cc1S(=O)(=O)NCc1ccco1	.	.	/	.	.	/	/
CC1=NNC(=O)/C1=C\c1cn(-c2ccccc2)nc1-c1ccc(F)cc1	.	/	.	.	/	/	/
CC(=O)Oc1cc2c3c(c1)/C(=C1/SC(=S)NC1=O)C(=O)N3C(C)(C)C=C2C	53.3	.	.	.	.	80.4	.
O=C(NCc1ccco1)c1ccc(N2CCCCC2)c([N+](=O)[O-])c1	50	.	.	.	.	.	.
Cc1sc(NC(=O)c2ccco2)nc1-c1ccccc1	.	.	.	.	.	/	/
COc1ccc(/C=C2/SC(=O)N(CCC(=O)Nc3ccc(C)cc3)C2=O)cc1OC	.	.	.	.	.	/	/
SMILES	NS3 helicase inh	PP1 inh	HIF activator	DNA FID counter-1	PP5 primary	NS3 helicase cf	DNA FID counter-2
Cc1nc(C)c(-c2ccnc(/N=C/NO)n2)s1	.	.	.	.	.	/	/
O=C(O)CN1C(=O)/C(=C\c2cc(Br)ccc2OCc2ccc(Cl)cc2Cl)SC1=S	75.8	.	.	.	.	85.6	52.3
Cc1nnc(SCC2=C(C(=O)O)N3C(=O)C(NC(=O)COc4ccc(F)cc4)C3SC2)s1 (stereo not given)	/	.	/	/	.	/	/
CCCn1c(=N)n(CCOCCOCCn2c(=N)n(CCC)c3ccccc32)c2ccccc21	.	/	/	.	/	/	/
COc1ccc(C(=O)Nc2nnc(CC(=O)N/N=C/c3ccc(O)cc3O)s2)cc1	.	.	.	.	.	/	/
CC(C)c1ccc(OCC(=O)N(Cc2ccco2)C2CCS(=O)(=O)C2)cc1 (stereo not given)	48	.	.	.	.	.	.
Cc1cccc(N/C(=N/S(=O)(=O)c2ccccc2)c2ccccc2)n1	.	.	.	.	.	/	/
COc1ccc(OCC(O)CNC(=O)Nc2ccccc2)cc1 (stereo not given)	.	.	.	.	.	/	/
CC(=O)OCC1=C(C(=O)O)N2C(=O)C(NC(=O)c3ccc(COc4c(C)cccc4Cl)o3)C2SC1 (stereo not given)	38.5	.	.	.	.	46.3	.
Cc1c(N=C2N=C(NC(=O)NC(C)(C)C)c3ccccc32)c(=O)n(-c2ccccc2)n1C	57.7	.	.	.	.	.	.
COc1ccc(/C(O)=C2/C(=O)C(=O)N(c3ccccn3)C2c2cccc(Cl)c2)cc1 (stereo not given)	44	.	.	.	.	44	.
Cc1cccc(NC(=O)Nc2cccc(C)n2)n1	39	.	.	.	.	.	.
O=C(O)c1ccc(CN2C(=O)c3ccc(Oc4ccc([N+](=O)[O-])cc4)cc3C2=O)cc1	.	.	.	.	.	/	/
COc1ccc(/C=C2\SC(=S)N(NS(=O)(=O)c3ccc(C)cc3)C2=O)c(OC)c1	111	.	.	.	.	80	.
Cc1cc(C)n(-c2nc(NC(C)(C)C)nc(NC(C)(C)C)n2)n1	.	.	.	.	.	/	/
O=C(NCCCN1CCCC1=O)c1cccc(S(=O)(=O)Nc2ccccc2Cl)c1	/	.	/	/	.	/	/
O=C(c1ccccc1)N1CCc2ccccc21	.	.	.	.	.	/	/
CC1(C)CC(=O)C2=C(C1)N(c1ccc(F)cc1)C(=O)C2(NC(=O)c1ccccc1)C(F)(F)F (stereo not given)	49	.	.	.	.	.	.
O=C(O)C1CCN(c2nc(-c3ccccc3)c3cc(Br)ccc3n2)CC1	48.2	.	.	.	.	68.5	.
Cc1cc(Nc2ccccc2)nc(NCc2ccccc2)n1	.	.	.	.	.	/	/
O=C(CCNS(=O)(=O)c1ccc(Br)cc1)NC1CCC(O)CC1 (stereo not given)	/	.	/	/	.	/	/
CC(=O)c1cccc(Nc2nc(-c3cccnc3)cs2)c1	44.0	/	.	.	/	.	.
Cc1ccc(S(=O)(=O)CCC(=O)Nc2ccc(Br)cc2)cc1	.	.	.	.	.	/	/
CCOc1ccc(/C=C2\SC(=S)N(NS(=O)(=O)c3ccccc3)C2=O)cc1OC	42	.	.	.	.	79	.
C[C@H](NC(=O)c1nc[nH]c1C(=O)NCCCCCNC(=O)OC(C)(C)C)C(=O)OC(C)(C)C	.	.	.	.	.	/	/
